Published values collected from several papers.
Protocols differ between the studies behind these lines.
Cell line: HT-29

C#Cc1cccc(Nc2ncnc3cc(OCCOC)c(OCCOC)cc23)c1
IC50 (cell growth or viability, MTT): 0.07 µM

O=c1cc(CO)occ1[O-].[Cl-].[W+4].c1cc[cH-]c1.c1cc[cH-]c1
IC50 (cell growth or viability, MTT): 200 µM

CC[C@H](C)C(=O)O[C@H]1CCC=C2C=C[C@H](C)[C@H](CC[C@@H]3C[C@@H](O)CC(=O)O3)[C@H]21
IC50 (cell growth or viability, SRB; 72 h): 0.07 µg/mL

O=C(O)/C=C/c1ccc(O)c(O)c1
IC50 (cell growth or viability, MTT): 4.3 µM

O=C1Nc2ccc(Br)cc2/C1=N/NC(=O)c1cc2ccccc2[nH]1
IC50 (cell growth or viability): 21.9 µM

C#C[C@@]1(O)[C@@H](COP(=O)(O)OC[C@H]2O[C@@H](n3cc(F)c(=O)[nH]c3=O)C[C@@H]2O)O[C@@H](n2ccc(N)nc2=O)[C@@H]1O
IC50 (cell growth or viability, SRB; 72 h): 0.0054 µM

CN1C(=O)/C(=N\NC(=O)c2cc3ccccc3[nH]2)c2cc(Br)ccc21
IC50 (cell growth or viability): 3.68 µM

Cc1ccc(-n2nc(C(C)(C)C)cc2NC(=O)Nc2ccc(OCCN3CCOCC3)c3ccccc23)cc1
IC50 (IL-8 release; 24 h): > 1.9 µM

O=C(O)c1cc(O)c(O)c(O)c1
IC50 (cell growth or viability, MTT): 16.3 µM

O=c1[nH]c(=O)n([C@H]2C[C@H](O)[C@@H](CO)O2)cc1F
IC50 (cell growth or viability, SRB; 72 h): 0.056 µM

COc1cccc(C(=O)O[C@@H]2CN3Cc4c(cc5c(c4OC)OCO5)[C@@]24C=C[C@H](OC)C[C@@H]34)c1
IC50 (cell growth or viability, WST-1): > 10 µM

CCN(CC)CCNC(=O)c1c(C)[nH]c(/C=C2\C(=O)Nc3ccc(F)cc32)c1C
IC50 (cell growth or viability): 10.1 µM

COc1c(C)c(OC)c2c(c1C)OC(c1ccccc1)CC2=O (stereo not shown)
IC50 (cell growth or viability, SRB; 72 h): > 50 µM

CC(=O)O[C@H]1C(=O)[C@@]2(C)[C@H]([C@H](OC(=O)c3ccccc3)[C@]3(O)C[C@H](OC(=O)[C@H](O)[C@@H](NC(=O)c4ccccc4)c4ccccc4)C(C)=C1C3(C)C)[C@]1(OC(C)=O)CO[C@@H]1C[C@@H]2O
IC50 (cell growth or viability, fluorescence; 72 h): 0.0035 µM

CN1C(=O)/C(=N\NC(=O)c2cc3ccccc3[nH]2)c2ccccc21
IC50 (cell growth or viability): 12.9 µM

COc1ccc(C(=O)O[C@@H]2CN3Cc4c(cc5c(c4OC)OCO5)[C@@]24C=C[C@H](OC)C[C@@H]34)cc1OC
IC50 (cell growth or viability, WST-1): > 10 µM

NCC(=O)Nc1ccc(-n2nc(C(F)(F)F)cc2-c2ccc3c(c2)Nc2ccccc2S3)cc1
IC50 (cell growth or viability, MTT; 24 h): 6.2 µg/mL

c1csc([I+]c2cccs2)c1
IC50 (cell growth or viability, trypan blue; 48 h): ~2.5 µM

CC(=O)c1cccc(/N=N/c2cc(/C=C/C(=O)O)ccc2O)c1
IC50 (cell growth or viability, MTT): > 50 µM

O=C1Nc2ccc(F)cc2/C1=N/NC(=O)c1cc2ccccc2[nH]1
IC50 (cell growth or viability): > 30 µM

COc1ccc(-c2cc3nccn3c(Nc3ncccc3C(N)=O)n2)cc1OC
IC50 (IL-8 release; 24 h): > 2.56 µM

COc1ccc(C(=O)O[C@@H]2CN3Cc4c(cc5c(c4OC)OCO5)[C@@]24C=C[C@H](OC)C[C@@H]34)cc1
IC50 (cell growth or viability, WST-1): > 10 µM

O=C(O)C[C@H](O)C[C@H](O)/C=C/c1c(C2CC2)nc2ccccc2c1-c1ccc(F)cc1
IC50 (cell growth or viability, SRB; 72 h): 0.09 µg/mL

CC(=O)O[C@H]1C(=O)[C@@]2(C)[C@H]([C@H](OC(=O)c3ccccc3)[C@]3(O)C[C@H](OC(=O)[C@H](O)[C@@H](NC(=O)c4ccccc4)c4ccccc4)C(C)=C1C3(C)C)[C@]1(OC(C)=O)CO[C@@H]1C[C@@H]2O
IC50 (cell growth or viability): 0.0006 µM

F[B-](F)(F)F.[Fe+3].c1cc[cH-]c1.c1cc[cH-]c1
IC50 (cell growth or viability, MTT): 180 µM

NCCCC[C@@H](N)C(=O)Nc1ccc(-n2nc(C(F)(F)F)cc2-c2ccc3c(ccc4ccccc43)c2)cc1
IC50 (cell growth or viability, MTT; 24 h): 3.2 µg/mL

COc1ccc2c(c1)/C(=N/NC(=O)c1cc3ccccc3[nH]1)C(=O)N2C
IC50 (cell growth or viability): 5.73 µM

CC(C)C[C@H](NC(=O)[C@H](Cc1ccccc1)NC(=O)c1cnccn1)B(O)O
IC50 (cell growth or viability, ATP luminescence): 0.0098 µM
